One substance from ChEMBL document CHEMBL2406905, “Improving the antibacterial activity and selectivity of an ultra short peptide by hydrophobic and hydrophilic amino acid stretches” (Bioorg Med Chem Lett, 2013) can be followed below.

In data set [1] the test system is Staphylococcus epidermidis. The data set can be described thus: Antibacterial activity against Staphylococcus epidermidis ATCC 12228 assessed as growth inhibition after 24 hrs. It is filed as functional. Conditions: Staphylococcus epidermidis, ATCC 12228, 24 h. The essentials:
(§1)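 Log-phase bacteria adjusted to OD600 0.001 in nutrient broth. Peptide dilutions in 20 mM Tris–HCl pH 7.4 were added; buffer alone served as control. Incubation was 37 °C for 24 h. % inhibition was calculated from the OD600 change (24 h minus time zero) relative to the control change. MIC was the concentration giving >90% growth inhibition.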

Data set [2] in a line: Therapeutic index, ratio of MHC for human RBC to MIC for Staphylococcus epidermidis ATCC 12228. The settings on record: human red blood cells (RBC), read-out: TI. The essentials:
(§2)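 Index was calculated as MHC/MIC. MHC was the lowest peptide concentration producing 5% hemolysis of human red blood cells. MIC was the concentration giving >90% inhibition of bacterial growth (OD600) after 24 h at 37 °C in nutrient broth, with bacteria starting at OD600 0.001.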

Data set [3] concerns Escherichia coli. In words: Bactericidal activity against Escherichia coli ATCC 25922 assessed as reduction in CFU at 11 ug/mL after 48 hrs. It is filed as functional. On the set-up: scale not given: the % may be the effect or the level left. In outline: (§3)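 After the 24 h, 37 °C broth-microdilution exposure (log-phase inoculum at OD600 0.001, peptide in 20 mM Tris–HCl pH 7.4), 5 μL from each well was plated on agar and incubated at 37 °C for 48 h. 100% bactericidal concentration was the concentration giving a 99.9% CFU reduction from the starting inoculum.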

The test system of data set [4] is Staphylococcus epidermidis. In words: Bactericidal activity against Staphylococcus epidermidis ATCC 12228 assessed as reduction in CFU at 23 ug/mL after 48 hrs. The data set is classed as functional. On the set-up: scale not given: the % may be the effect or the level left. The essentials:
as §3

The test system of data set [5] is Salmonella typhi. In words: Bactericidal activity against Salmonella typhi DMST 22842 assessed as reduction in CFU at 23 ug/mL after 48 hrs. The data set is classed as functional, Salmonella enterica subsp. enterica serovar Typhi. On the set-up: scale not given: the % may be the effect or the level left. In outline: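 Bacteria at OD600 0.001 in nutrient broth were exposed to peptide in 20 mM Tris–HCl (pH 7.4) at 37 °C for 24 h. A sample from each well was then plated on agar and incubated at 37 °C for 48 h. Bactericidal activity was taken as a 99.9% CFU reduction versus the starting inoculum.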

Data set [6] in a line: Therapeutic index, ratio of MHC for human RBC to MIC for Staphylococcus aureus ATCC 25923. The settings on record: human red blood cells (RBC), read-out: TI. The essentials:
as §2

The subject of data set [7] is Salmonella typhi. In words: Antibacterial activity against Salmonella typhi DMST 22842 assessed as growth inhibition after 24 hrs. Conditions: Salmonella enterica, DMST 22842, 24 h. The data set is classed as functional, Salmonella enterica subsp. enterica serovar Typhi.
A further data set concerns Staphylococcus aureus. The data set can be described thus: Antibacterial activity against Staphylococcus aureus ATCC 25923 assessed as growth inhibition after 24 hrs. It is filed as functional. The essentials:
as §1

Data set [8] can be described thus: Hemolytic activity in human RBC at 1 to 91 ug/ml. The settings on record: erythrocyte. The data set is classed as ADME, cell-based. The essentials: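 Human red blood cells were exposed to peptide. Minimal hemolytic concentration was taken as the lowest peptide concentration producing 5% hemolysis.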
The test system of data set [9] is Escherichia coli. The data set can be described thus: Antibacterial activity against Escherichia coli ATCC 25922 assessed as growth inhibition after 24 hrs. Conditions: Escherichia coli, ATCC 25922, 24 h. The data set is classed as functional. In outline: as §1
The test system of data set [10] is Escherichia coli. The data set can be described thus: Antibacterial activity against Escherichia coli ATCC 25922 assessed as appearance of blebs on cell surface at 10 X MIC after 1 min by SEM analysis. The data set is classed as functional, organism-based. The essentials:
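Bacterial suspension at OD600 0.1 was exposed to peptide at 10× MIC for 1 min and 60 min. The negative control was 20 mM Tris–HCl buffer. Cell morphology was then examined by scanning electron microscopy.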

The nature of data set [11]: Therapeutic index, ratio of MHC for human RBC to MIC for Salmonella typhi DMST 22842. The settings on record: human red blood cells (RBC), read-out: TI. In outline:
as §2

The nature of data set [12]: Therapeutic index, ratio of MHC for human RBC to MIC for Escherichia coli ATCC 25922. The settings on record: human red blood cells (RBC), read-out: TI. In outline:
as §2

The next data set concerns Vibrio cholerae non-O1. The data set can be described thus: Antibacterial activity against Vibrio cholerae non-O1 non-O139 assessed as growth inhibition after 24 hrs. It is filed as functional.
For a further data set, the system named is Pseudomonas aeruginosa. The data set can be described thus: Antibacterial activity against Pseudomonas aeruginosa ATCC 27853 assessed as growth inhibition after 24 hrs. It is filed as functional. The essentials:
as §1

Calls of active or inactive are those of the source. The calls are words filed in the database; no cut-off is given here.

Take H-NGVQPKYKWWKWWKKWWW-NH2: the MIC90 in data set [1] was 23 µg/mL; in the data set with Salmonella typhi [7] it was 23 µg/mL; with Staphylococcus aureus (Staphylococcus aureus, ATCC 25923, 24 h), greater than 91 µg/mL; in the data set on Escherichia coli [9], 11 µg/mL. For the same substance, the selectivity ratio in data set [2] was 1; in [6] it was less than 0.5; in [11] it was 1; in data set [12], 2. Besides, the Activity in the data set with Escherichia coli [3] was 100%; in data set [4], 100%; in the data set on Salmonella typhi [5] it was 100%; in data set [8] it was “Toxic”. Also, the “growth inhibition (GI)” value in the data set on Staphylococcus aureus is recorded as less than 90%. Besides, the result with Escherichia coli [10] was Active. The MIC90 result in the data set with Vibrio cholerae non-O1 and with Pseudomonas aeruginosa was “inactive” in each case.
